This passage reports Activity results from ChEMBL document CHEMBL1629547, “Zidovudine impairs adipogenic differentiation through inhibition of clonal expansion” (Antimicrob Agents Chemother, 2008).

The species named for series [1] is Mus musculus. Nature of the series: Antiproliferative activity against mouse 3T3-F442A cells assessed as [3H]thymidine incorporation. The format is functional, cell-based. A general note: Incorporation of labelled thymidine or its analogues reports DNA synthesis.
The subject of another series is Homo sapiens. Nature of the series: Antiproliferative activity against human subcutaneous preadipocyte assessed as [3H]thymidine incorporation at 6 uM. The format is functional. In a few lines:
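Primary human subcutaneous preadipocytes (collagenase-digested abdominal fat, kept in DMEM-Ham's F-12 1:1 with 10% FBS and 172 µM ascorbate 2-phosphate) were given drug or vehicle for 24 h. [3H]thymidine was then added for a further 24 h, and cells were filter-harvested and counted by beta counter (cpm). There were 4 to 16 replicates per experiment, in at least 3 independent experiments.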

For series [2], the species on record is Mus musculus. In words: Induction of preadipocyte differentiation in mouse 3T3-F442A cells assessed as triglyceride accumulation at 6 uM after 9 days by oil red O staining relative to control. The format is functional, cell-based. The gist of the method:
(§1)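 Drug was present while 3T3-F442A cells differentiated. On day 9 cells were fixed in 10% formalin and stained with 0.0021% (wt/vol) Oil red O in 60% isopropanol. Cells were dried, dye extracted with 100% isopropanol, and fluorescence read at 495 nm. Data are from three independent experiments, Mann-Whitney U test versus control.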

For series [3], the species on record is Mus musculus. Nature of the series: Induction of preadipocyte differentiation in mouse 3T3-F442A cells assessed as triglyceride accumulation at 3 uM after 9 days by oil red O staining relative to control. The format is functional, cell-based. In a few lines:
as §1

Series [4] is filed under the species Mus musculus. Nature of the series: Induction of preadipocyte differentiation in mouse 3T3-F442A cells assessed as triglyceride accumulation at 0.1 uM after 9 days by oil red O staining relative to control. The series is classed as functional, cell-based. In a few lines: as §1
The species named for series [5] is Mus musculus. Nature of the series: Induction of preadipocyte differentiation in mouse 3T3-F442A cells assessed as adiponectin mRNA expression on day 9 by RT-PCR analysis. The series is classed as functional, cell-based. In a few lines:
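3T3-F442A preadipocytes were exposed to drug or vehicle from day −7, induced on day 0 and differentiated to day +9, when RNA was taken. Adiponectin mRNA was measured by real-time RT-PCR (42 cycles, 94/55/72°C) against transferrin receptor as calibrator. RNA and cDNA were pooled; there were three independent experiments with triplicate PCR each.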

Series [6] is described as follows: Antiproliferative activity against mouse 3T3-F442A cells assessed as [3H]thymidine incorporation at 1 uM. The series is classed as functional.
Series [7] is described as follows: Antiproliferative activity against mouse 3T3-F442A cells assessed as [3H]thymidine incorporation at 3 uM. The format is functional.
Series [8] is described as follows: Antiproliferative activity against mouse 3T3-F442A cells assessed as [3H]thymidine incorporation at 6 uM. The series is classed as functional.
Series [9] is described as follows: Antiproliferative activity against mouse 3T3-F442A cells assessed as [3H]thymidine incorporation at 180 uM. The format is functional.
The species named for series [10] is Mus musculus. In words: Antiproliferative activity against mouse 3T3-F442A cells assessed as [3H]thymidine incorporation at 0.1 uM. The format is functional, cell-based.
Series [11] is filed under the species Mus musculus. Nature of the series: Induction of adipocyte differentiation in mouse 3T3-F442A cells assessed as triglyceride accumulation at 6 uM on day 9 by oil red O staining relative to control. The format is functional, cell-based. In a few lines: (§2)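 Drug was added to 3T3-F442A cells only after clonal expansion was complete. On day 9 cells were fixed in formalin and stained with 0.0021% Oil red O in 60% isopropanol. Dye was extracted with 100% isopropanol and fluorescence read at 495 nm. Data are from four independent experiments, ANOVA with Bonferroni versus control.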

Series [12] is filed under the species Mus musculus. In words: Induction of adipocyte differentiation in mouse 3T3-F442A cells assessed as triglyceride accumulation at 1 uM on day 9 by oil red O staining relative to control. The format is functional, cell-based. The gist of the method: as §2
Series [13] is filed under the species Mus musculus. Nature of the series: Induction of adipocyte differentiation in mouse 3T3-F442A cells assessed as PPARgamma mRNA expression on day 6 by RT-PCR analysis. The format is functional, cell-based.
For series [14], the species on record is Mus musculus. In words: Induction of adipocyte differentiation in mouse 3T3-F442A cells assessed as C/EBPalpha mRNA expression on day 6 by RT-PCR analysis. The series is classed as functional, cell-based.
The species entered for series [15] is Mus musculus. Nature of the series: Antiproliferative activity against mouse 3T3-F442A cells assessed as mtDNA depletion. The series is classed as functional, cell-based.
The nature of series [16]: Cytotoxicity against mouse 3T3-F442A cells at 1 uM after 8 days by trypan blue staining.
Series [17] can be described thus: Cytotoxicity against mouse 3T3-F442A cells at 6 uM after 8 days by trypan blue staining.
Series [18] deals with 3T3-F442A (Mus musculus). Nature of the series: Induction of preadipocyte differentiation in mouse 3T3-F442A cells assessed as PPARgamma mRNA expression on day 4 by RT-PCR analysis.
Series [19] has as its system 3T3-F442A. The series is described as above.
In series [20] the test system is 3T3-F442A (Mus musculus). In words: Induction of preadipocyte differentiation in mouse 3T3-F442A cells assessed as C/EBPalpha mRNA expression on day 6 by RT-PCR analysis.
Series [21] has as its system 3T3-F442A. Described as above.

Molecules are shown by their SMILES. Active and inactive are the calls of the source. The calls are words filed in the database; no cut-off is given here.

In the case of `Cc1cn([C@H]2C[C@H](N=[N+]=[N-])[C@@H](CO)O2)c(=O)[nH]c1=O` [ZIDOVUDINE], the outcome in the series filed under Mus musculus [1], in the series on Homo sapiens, in the series listed under Mus musculus [2], in the series listed under Mus musculus [5], in the series on 3T3-F442A (Mus musculus) [18] and with 3T3-F442A [19] was Active. Also, the outcome in the series with 3T3-F442A (Mus musculus) [20] and with 3T3-F442A [21] was Active. Further, the outcome in the series listed under Mus musculus [3], in the series listed under Mus musculus [4], in the series filed under Mus musculus [10], in the series filed under Mus musculus [11], in the series listed under Mus musculus [12] and in the series listed under Mus musculus [13] was inactive. Moreover, the result in the series filed under Mus musculus [14] and in the series listed under Mus musculus [15] was inactive. For the same compound, the Activity in series [6] was 30%; in [7], 30%; in series [8], 30%; in series [9] it was 30%; in series [16], “Non-toxic”; in [17], “Non-toxic”.
